From ChEMBL document CHEMBL3593178, “Synthesis and evaluation of hedgehog signaling inhibitor with novel core system” (Bioorg Med Chem, 2015)

Experiments:
[1] = Inhibition of hedgehog signaling pathway in mouse NIH/3T3 cells after 48 hrs by Gli-luciferase reporter gene assay; type: cell-based; conditions: NIH3T3, 48 h
Summary of the method: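 NIH3T3 cells stably carrying Gli-luciferase reporter, kept in DMEM/10% FBS with 500 µg/mL G418, seeded at 7.5 × 10³ cells/well on collagen-coated plates overnight at 37 °C, 5% CO2; then recombinant mouse Shh-N plus compound (final 0.03–1000 nM, 5.8% FBS), n = 4 wells, 48 h; luciferase read with Bright-Glo; 0.1% DMSO ± 1 µg/mL Shh-N as controls; IC50 mean of four.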

[2] = AUC (0 to 8 hrs) in non-fasted mouse at 10 mg/kg, po cassette dosing by LC/MS/MS analysis; type: ADME, organism-based; set-up: dose 10 mg/kg, time < 8 hr, route oral; conditions: in vivo
Summary of the method: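 Single 10 mg/kg oral cassette dose to nonfasted mice; blood sampled, plasma separated by centrifugation, deproteinized with MeCN containing internal standard, supernatant diluted in 10 mmol/L HCOONH4/0.2% formic acid–MeCN with 0.2% formic acid (9:1), recentrifuged, concentrations quantified by LC/MS/MS; AUC from 0 to 8 h.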

[3] = In vivo inhibition of Gli1 mRNA expression in mouse bearing human PAN-04 cells assessed as expression level at 25 mg/kg, po bid after 24 hrs by qPCR analysis relative to control; type: functional
Summary of the method: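 Nude mice bearing human primary pancreatic tumor PAN-04 given compound orally twice daily at 25 mg/kg; tumors excised 24 h after first dose, stored in RNAlater; mouse stromal Gli1 mRNA quantified with mouse Gli1 and mouse GAPDH probe sets; expressed relative to controls.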

| IC50 [1] [nM] | AUC(0-t) at 8 h [2] [ng·h/mL] | SMILES | Gli1 mRNA expression relative to control [3] [%] |
| --- | --- | --- | --- |
| 6.2 |  | CCc1nc2c(c(OCC(F)(F)F)c(C(=O)NC3CCN(C(=O)CO)CC3)n2C)c(=O)n1CC(=O)c1ccccc1 |  |
| 3.6 | 10800 | CCc1nc2c(cc1NC(=O)c1ccccc1)c(OCC(F)(F)F)c(C(=O)NC1CCN(C(=O)CO)CC1)n2C | 24 |
| 3.9 | 984 | CCc1cc2c(nc1NC(=O)c1ccccc1)c(OCC(F)(F)F)c(C(=O)NC1CCN(C(=O)CO)CC1)n2C | 87 |
| 4.4 | 28300 | CCc1cc2c(c(OCC(F)(F)F)c(C(=O)NC3CCN(C(=O)CO)CC3)n2C)c(=O)n1CC(=O)c1ccccc1 [TAK-441] | 4 |
| 3.1 | 925 | CCc1nc2c(nc1NC(=O)c1ccccc1)c(OCC(F)(F)F)c(C(=O)NC1CCN(C(=O)CO)CC1)n2C | 57 |
| 46 |  | CCc1nc2c(cc1CC(=O)c1ccccc1)c(OCC(F)(F)F)c(C(=O)NC1CCN(C(=O)CO)CC1)n2C |  |
| 2.6 | 1270 | CCc1cc2c(cc1NC(=O)c1ccccc1)c(OCC(F)(F)F)c(C(=O)NC1CCN(C(=O)CO)CC1)n2C | 50 |
